Compound activity deposited in PubChem BioAssay by SRMLSC.
H69AR inhibit: growth inhibitors of human H69AR lung tumor cells. H69AR lung tumor viability, ATP luminescence, 72 h; stronger effect = lower value. viability, % at 10 µM. AID 598. 85,000 compounds, 6% hits;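 active = viability at or below 40%; inactive = viability above 40%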;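 note: multidrug resistant small cell line overexpressing MRP-1 efflux transporter; 100% = mean luminescence of untreated control wells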
HCT116 PTEN-null: growth suppressors of cells with PTEN tumor suppressor deletion; viability, % at 10 µM; 140,000 compounds, 1.2% hits; HCT116 PTEN-null viability, CellTiter-Glo, 60 h; stronger effect = lower value;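 active = viability at or below a set limit, 4 SD under the median of all tested compounds, cut at about 3.7% in these data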;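 note: PTEN knockout HCT116 line with beta catenin targeted HCT116 as companion control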
Lung fibro prol: blocks proliferation of human lung fibroblasts; 85,000 compounds, 1.1% hits; viability, % at 10 µM; AID 719; LL 47 human lung fibroblast viability, ATP luminescence; stronger effect = lower value;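 active = viability at or below 50% in the single dose screen; inactive = viability above 50%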;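 note: compound exposure lasted 72 h before the ATP readout; 100% = median luminescence of untreated cell-only wells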
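Test system: LL 47 human lung fibroblasts / Quantity: 1,150 cells in each well / Medium: IMEM growth medium with 15% fetal bovine serum / Incubation: 72 h compound exposure at 37 °C after overnight plating / Detection: CellTiter-Glo luminescence measuring cellular ATP / Read-out: % viability versus median cells-only luminescence / Benchmarks: cell-only wells, no compound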
HUVEC inhibit: blocks proliferation of human endothelial cells. HUVEC proliferation, CellTiter-Glo luminescence, 72 h; stronger effect = lower value. 86,000 compounds, 1.1% hits. AID 648. viability, % at 10 µM (by protocol);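 active = viability at or below 30%; inactive = viability above 30%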;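 note: 100% = median luminescence of DMSO-only cell control wells on each plate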
bCat KO growth: beta-catenin-lacking colon tumor cell growth suppression; HCT116 beta-catenin knockout viability, CellTiter-Glo, 60 h; stronger effect = lower value; viability, % at 10 µM; 140,000 compounds, 1.5% hits; AID 818;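 active = viability at or under a set limit, the compound median less 4 SD, cut at about 6% in these data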;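 note: 0% = Hyamine 1622 control at 20 µM and 100% = untreated cell control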
The depositor's hits bear a star; x = no result given. The entries come from a sample that favours hits as a whole.

SMILES	H69AR inhibit	HCT116 PTEN-null	Lung fibro prol	HUVEC inhibit	bCat KO growth
Nc1ccc2nc(-c3ccc(Cl)cc3)[nH]c2c1	17*	67	88	95	68
CN(C)CCNC(=O)/C(=C/c1ccc(-c2cccc(Cl)c2)o1)NC(=O)c1ccccc1	x	1.6*	x	x	1.6*
Cc1[nH]c2ccccc2c1C(=O)CSC(=S)N1CCCCC1	x	91	x	x	91
Cc1cc(NC(=O)CSc2nc(C3CCCCC3)nc3ccccc23)no1	20*	85	82	100	83
CCS(=O)(=O)N1CCC(C(=O)c2ccc(Cl)cc2)CC1	99	87	91	92	91
Cn1c(Cc2cccs2)nnc1SCC(=O)N1CCCc2ccccc21	92	104	101	84	102
Oc1ccc(/C=N/Nc2nccnc2Cl)c(O)c1	x	6	x	x	4.5*
O=C1c2[nH]nc(-c3ccccc3O)c2C(c2ccccc2F)N1Cc1ccco1 (stereo not drawn)	4.5*	28	77	53	43
O=C(CN1CCOCC1)NN=C1CCCCCCCCCCC1	x	93	x	x	86
CCn1c(SCC(=O)Nc2nccs2)nnc1-c1cc2cccc(OC)c2o1	96	82	106	109	94
O=C1CC(N(CCc2ccccc2)C(=S)Nc2cc(Cl)ccc2Cl)C(=O)N1c1c(Cl)cccc1Cl (stereo not drawn)	x	31	x	x	42
Cc1nc2ccc(Cl)cc2nc(C)/c1=N\O	5.6*	100	91	87	98
CCN(CC)S(=O)(=O)c1cccc(C(=O)Oc2cccc(NC(=O)c3cccs3)c2)c1	x	89	x	x	95
COc1cc(C(=O)OCC(=O)c2cc(C)n(C)c2C)cc(OC)c1OC	24*	35	67	64	29
O=C1CCn2nc(-c3ccc(Cl)cc3)cc2N1	95	84	104	17*	85
C=CCn1c(SCc2c(C)noc2C)nc2cc(C(=O)O)ccc2c1=O	94	31	85	47	27
O=C(NCCc1nc2ccccc2[nH]1)/C(=C/c1ccc2c(c1)OCO2)NC(=O)c1ccc(Cl)cc1Cl	x	85	x	x	88
Cc1ccc(C(NC(=O)N2CCOCC2)C(Cl)Cl)cc1F (stereo not drawn)	x	93	x	x	94
CC(C)(C)c1nn(-c2ccccc2)c2[nH]c(=O)c(CNCc3ccco3)cc12	7.8*	24	100	44	36
CC1(C(=O)N/N=C/c2ccc([N+](=O)[O-])o2)CC1(Br)Br (stereo not drawn)	x	2.5*	x	x	2.6*
COc1ccc(CNC(=O)CSc2ccc(Br)cc2)cc1OC	x	94	x	x	94
COc1ccc(-c2c(C)nn3c(N4CCN(Cc5ccccc5)CC4)cc(C)nc23)cc1OC	17*	7	82	66	11
O=C(O)COc1ccc(/C=N/n2cnc3scc(-c4cccs4)c3c2=O)cc1	x	108	x	x	98
COc1cc(C(=O)N/N=C(\c2ccccc2)c2ccccn2)cc(OC)c1OC	x	3.8*	x	x	4.8*
COc1ccc(C2CC(=O)C=C(NCCC(C)C)C2)cc1 (stereo not drawn)	88	66	105	109	63
SMILES	H69AR inhibit	HCT116 PTEN-null	Lung fibro prol	HUVEC inhibit	bCat KO growth
COc1ccc(S(=O)(=O)N2CCCN(S(=O)(=O)c3ccc(OC)c(C)c3)CC2)cc1C	33*	50	94	66	49
COc1ccc(C2c3c(oc4ccccc4c3=O)C(=O)N2c2ccccn2)cc1OC (stereo not drawn)	26*	x	92	92	x
COC(=O)[C@@H](NC(=O)O[C@@H]1C(=O)c2ccc(OC)cc2O[C@H]1c1cccc(C(F)(F)F)c1)C(C)C	x	63	x	x	78
CC(C)Cn1c(C(C)C)nc([N+](=O)[O-])c1Sc1ccc(Cl)cn1	19*	63	55	78	77
CN(c1ccccc1)c1ccc(/C=N/N2CCOCC2)cc1	x	93	x	x	80
O=c1c2ccccc2nc(/C=C/c2ccc([N+](=O)[O-])cc2)n1CCCO	x	56	x	x	55
C/C(=N/NC(=O)c1ccc(Br)o1)C(C)C	x	104	x	x	82
CCCCCCCCNC(C)C(O)c1ccc(SC(C)C)cc1 (stereo not drawn)	1.7*	1.3*	4.0*	2.6*	1.6*
Cc1cc(C)n(CC(O)Cn2c3ccc(Br)cc3c3cc(Br)ccc32)c(=O)n1 (stereo not drawn)	92	53	96	21*	79
